Data set [1] deals with HUVEC. The experiment in a line: Antiangiogenic activity in HUVEC assessed as inhibition of VEGF-165-induced tube formation at 0.2 to 2 uM after 24 hrs by matrigel assay. The data set is classed as functional, cell-based. As to conditions: Homo sapiens. In a few lines: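 HUVEC seeded at 2×10^4 cells/well on growth factor-reduced Matrigel after pre-starvation, then given compound or vehicle (up to 0.1% v/v DMSO), with or without VEGF-165, for 24 h. Fixed in ice-cold ethanol and stained with haematoxylin-eosin. Tube-like structures counted in at least 5 fields/well and expressed as % of vehicle control; replicates from two independent experiments.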

A short description of data set [2]: Antiproliferative activity against human EAhy926 cells assessed as decrease in cell viability after 24 to 48 hrs in presence of 2.5% fetal bovine serum by MTT assay. In kind it is functional, cell-based. As to conditions: EA.hy 926. In short, it runs like this: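 EA.hy926 in DMEM with 2.5% FBS exposed 48 h to serial 1:2 compound dilutions spanning 0.125–50 μM. Viable cells measured by MTT (0.5 mg/mL, 4 h, A595/630 nm). IC50 (mean ± SEM) fitted by non-linear regression from eight or more points.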
On the technique in general: Formazan colour is commonly taken as a measure of viable cells.

Data set [3] concerns HUVEC. The data set can be described thus: Inhibition of VEGF-165-induced HUVEC chemotactic migration at 0.2 to 2 uM after 6 hrs by transwell assay. In kind it is functional, cell-based. Particulars: Homo sapiens. In short, it runs like this: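 Serum-starved HUVEC were pre-treated overnight with compound or vehicle in 5% FBS medium. Cells were then seeded at 6×10^4 per upper Transwell chamber (8 µm pores) and migrated for 6 h toward VEGF-165 (50 ng/mL) or starvation medium. Migrated cells were ethanol-fixed, stained with H&E and counted in five fields per well. Results are % of control from at least two independent experiments.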

The test system of another data set is EA.hy 926. The experiment in a line: Antiproliferative activity against human EAhy926 cells assessed as decrease in cell viability at 0.2 to 2 uM after 24 to 48 hrs in presence of 2.5% fetal bovine serum by MTT assay. In kind it is functional, cell-based. In short, it runs like this: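 EA.hy926 seeded at 4×10^3/well, adhered 24 h, and starved 4 h in 0.25% BSA medium. Then treated with compound or 0.1% v/v DMSO in medium with 2.5% FBS for 48 h. MTT 0.5 mg/mL for 4 h, A595 with 630 nm correction, cell number from a standard curve. Expressed as % of DMSO control; replicates from two independent experiments.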

For data set [4], the system named is Mus musculus. The data set can be described thus: Toxicity in C57BL/6 mouse allografted with mouse LLC cells at 0.05 to 0.2 mg/kg, ip administered thrice a week for 2 weeks starting 24 hrs before tumor implantation by clinical test. The data set is classed as organism-based. Particulars: in vivo. In short, it runs like this:
(§1)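 Male C57BL/6 mice, 6–8 weeks old, in groups of 5–6, received 5×10^5 LLC cells sc in the right flank. Compound (0.05–0.2 mg/kg) or DMSO vehicle was given ip thrice weekly for 2 weeks, starting 24 h before implantation. Mice were weighed and examined clinically every other day. At end-point, kidney, lung, spleen, liver and heart sections were H&E-stained and examined microscopically.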

For data set [5], the system named is HUVEC (Homo sapiens). The data set can be described thus: Antiproliferative activity against human HUVEC cells assessed as decrease in VEGF-165-induced cell growth at 0.5 to 2 uM after 24 to 48 hrs by MTT assay.
Data set [6] relates to Mus musculus. The experiment in a line: Toxicity in C57BL/6 mouse allografted with mouse LLC cells assessed as effect on vital organs at 0.05 to 0.2 mg/kg, ip administered thrice a week for 2 weeks starting 24 hrs before tumor implantation by haematoxylin-eosin staining-based microscopic analysis. The data set is classed as organism-based. As to conditions: in vivo. In short, it runs like this:
as §1

Data set [7] deals with Vascular endothelial growth factor receptor 2 (Homo sapiens) (UniProt P35968). The data set can be described thus: Inhibition of VEGF-165-induced VEGFR2 autophosphorylation in serum-starved HUVEC assessed as decrease in ERK1/2 phosphorylation at 2 uM preincubated for 2 hrs followed by VEGF-165 induction measured after 5 mins by Western blot analysis. In kind it is cell-based. In a few lines: (§2)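 Serum-starved HUVEC were given 2 µM compound or vehicle for 2 h, then VEGF-165 (50 ng/mL) or PBS for 5 min. Lysates with equal protein were run on SDS-PAGE and immunoblotted for phospho-VEGFR2 (Tyr951, 996, 1056, 1175), p-AKT Ser473, p-ERK1/2 and the total proteins. Detection was by ECL with densitometry. Phospho signals were normalized to total protein, n = 3.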
Vascular endothelial growth factor receptor 2 (Homo sapiens), sequence (P35968 whole entry): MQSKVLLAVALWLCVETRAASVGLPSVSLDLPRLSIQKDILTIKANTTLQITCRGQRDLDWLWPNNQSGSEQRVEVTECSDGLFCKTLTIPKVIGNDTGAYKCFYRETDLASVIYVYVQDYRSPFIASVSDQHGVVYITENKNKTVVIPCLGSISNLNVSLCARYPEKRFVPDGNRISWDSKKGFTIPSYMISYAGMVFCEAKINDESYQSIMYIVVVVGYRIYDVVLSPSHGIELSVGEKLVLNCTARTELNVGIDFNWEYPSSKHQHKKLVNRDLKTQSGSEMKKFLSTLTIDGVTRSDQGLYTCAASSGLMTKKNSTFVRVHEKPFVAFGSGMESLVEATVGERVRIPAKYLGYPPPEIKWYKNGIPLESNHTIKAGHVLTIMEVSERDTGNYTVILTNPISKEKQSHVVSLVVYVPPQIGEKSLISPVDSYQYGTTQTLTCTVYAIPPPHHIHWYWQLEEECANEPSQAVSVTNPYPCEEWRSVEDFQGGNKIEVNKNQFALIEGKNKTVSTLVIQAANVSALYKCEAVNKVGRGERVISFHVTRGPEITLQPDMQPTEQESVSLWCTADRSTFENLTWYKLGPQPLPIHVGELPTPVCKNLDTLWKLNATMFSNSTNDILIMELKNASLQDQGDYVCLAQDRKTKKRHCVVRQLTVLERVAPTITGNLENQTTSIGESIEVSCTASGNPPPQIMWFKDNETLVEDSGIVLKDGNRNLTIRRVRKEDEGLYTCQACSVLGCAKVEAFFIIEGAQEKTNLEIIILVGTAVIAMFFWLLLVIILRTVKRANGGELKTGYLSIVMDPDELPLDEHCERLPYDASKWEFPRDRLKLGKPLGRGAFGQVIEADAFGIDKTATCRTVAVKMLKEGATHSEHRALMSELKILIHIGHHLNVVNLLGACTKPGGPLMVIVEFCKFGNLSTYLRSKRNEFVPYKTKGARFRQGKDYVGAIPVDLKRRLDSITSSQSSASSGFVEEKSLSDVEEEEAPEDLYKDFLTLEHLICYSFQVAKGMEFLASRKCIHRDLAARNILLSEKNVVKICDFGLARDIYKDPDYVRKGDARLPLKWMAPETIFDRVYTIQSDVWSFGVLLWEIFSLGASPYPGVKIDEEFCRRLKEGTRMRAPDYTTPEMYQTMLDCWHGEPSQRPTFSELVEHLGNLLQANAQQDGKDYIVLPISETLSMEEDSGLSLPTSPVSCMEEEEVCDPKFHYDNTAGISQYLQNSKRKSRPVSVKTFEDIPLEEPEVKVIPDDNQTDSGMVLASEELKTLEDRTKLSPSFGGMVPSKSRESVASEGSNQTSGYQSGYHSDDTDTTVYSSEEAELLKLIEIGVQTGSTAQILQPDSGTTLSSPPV
Background: A western blot detects proteins with antibodies after separation by electrophoresis.

The target is the same in data set [8]. The experiment in a line: Inhibition of VEGF-165-induced VEGFR2 autophosphorylation at Tyr1175 in serum-starved HUVEC at 2 uM preincubated for 2 hrs followed by VEGF-165 induction measured after 5 mins by Western blot analysis. The data set is classed as cell-based. In a few lines:
as §2

Data set [9] has as its system HUVEC. The experiment in a line: Inhibition of total protein tyrosine kinase activity in serum-starved HUVEC at 1 to 4 uM after 2 hrs. The data set is classed as cell-based. As to conditions: Homo sapiens.
Data set [10] concerns HUVEC (Homo sapiens). The experiment in a line: Antiproliferative activity against human HUVEC cells assessed as decrease in VEGF-165-induced cell growth at 0.5 to 2 uM after 24 to 48 hrs by CyQUANT cell proliferation assay.
The subject of another data set is Lewis lung carcinoma. The data set can be described thus: Antiangiogenic activity in mouse LLC cells allografted in C57BL/6 mouse assessed as decrease of microvessel density in tumor at 0.2 mg/kg, ip administered thrice a week for 2 weeks starting 24 hrs before tumor implantation measured post last dose by IHC analysis. The data set is classed as functional, organism-based. In short, it runs like this: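 Male 6–8 week C57BL/6 mice (groups of 5–6) inoculated sc in the right flank with 5×10^5 LLC cells. Compound (0.2 mg/kg) or DMSO vehicle given ip thrice weekly for 2 weeks, starting 24 h before implantation. Tumors measured by caliper every other day. At end-point, anti-CD31 IHC (1:100) of tumor sections, with immunoreactive cells counted in six high-power fields.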

Data set [11] concerns the target Vascular endothelial growth factor receptor 2 (Homo sapiens) (UniProt P35968). The experiment in a line: Inhibition of VEGF-165-induced VEGFR2 autophosphorylation in serum-starved HUVEC assessed as decrease in AKT phosphorylation at 2 uM preincubated for 2 hrs followed by VEGF-165 induction measured after 5 mins by Western blot analysis. In kind it is cell-based. In a few lines: as §2

The test system of data set [12] is HUVEC. The experiment in a line: Antimigratory activity in HUVEC at 0.2 to 2 uM after 6 hrs in presence of 5% fetal bovine serum by transwell assay. The data set is classed as functional, cell-based. As to conditions: Homo sapiens. In a few lines:
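Serum-starved confluent HUVEC pre-treated overnight with compound or vehicle in 5% FBS medium. Then placed in the upper chamber of 8 µm-pore Transwells (6×10^4 cells/well) and allowed to migrate 6 h toward 5% FBS or starvation medium. Migrated cells fixed, H&E stained, and counted in five fields/well; expressed as % of control; replicates from two independent experiments.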

The values below come from ChEMBL document CHEMBL3856209, “Novel pyrazolopyridine derivatives as potential angiogenesis inhibitors: Synthesis, biological evaluation and transcriptome-based mechanistic analysis” (Eur J Med Chem, 2016).

The source made the active and inactive calls. The rule behind the calls is not given here.

In general, IC50 refers to the concentration that inhibits the measured activity by half. As to `COc1ccc(Cn2nc(-c3ccccc3)c3cc(Nc4ccccc4)nc(N4CCNCC4)c32)cc1`, the inhibition entry (with HUVEC [1]; in the data set with HUVEC [3]; in data set [7]; in [8]; in the data set with HUVEC [9]; in [11]) was “Active” throughout. Further, the IC50 in data set [2] was 14.1 µM. Besides, the outcome in the data set on EA.hy 926, in the data set with HUVEC (Homo sapiens) [5], in the data set with HUVEC (Homo sapiens) [10], in the data set with Lewis lung carcinoma and in the data set on HUVEC [12] was Active. Further, the Activity entry in the data set with Mus musculus [4] and in the data set with Mus musculus [6] was “Non-Toxic” each time.
